Key:
[1] = AUC (0 to t) in human at 400 mg, po administered with 400 mg ketoconazole after 7 days; format: ADME, organism-based; settings: plasma
Summary of the method: (§1)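 Healthy adults (n = 20) in a two-sequence crossover with a 1-week washout. Single oral 400 mg dose after overnight fast, 4 h post-dose fast; ketoconazole 400 mg oral given 1 h before in the combination period. Plasma sampled predose and 0.5–24 h; validated LC-MS/MS after solid-phase extraction (5–1,000 ng/ml). AUC0-t by log-linear trapezoidal method; AUC0-∞ = AUC0-t + Clast/λz.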

[2] = AUC (0 to infinity) in human at 400 mg, po administered with 400 mg ketoconazole after 7 days; format: ADME, organism-based; set-up: dose 400 mg, time infinity, route oral; settings: plasma; summary of the method: as §1
[3] = Terminal elimination half-life in human at 400 mg, po administered with 400 mg ketoconazole after 7 days; format: ADME, organism-based; settings: in vivo
Summary of the method: (§2)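 Crossover in healthy adults: single fasted oral 400 mg dose, alone or 1 h after oral ketoconazole 400 mg, with a 1-week washout. Plasma drawn predose through 24 h and assayed by LC-MS/MS. λz from log-linear terminal-phase regression; t1/2 = 0.693/λz; CL/F = dose/AUC0-∞; Vz/F = dose/(λz × AUC0-∞). Nominal times used.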

[4] = Tmax in human plasma at 400 mg, po after 24 hrs; format: ADME, organism-based
Summary of the method: (§3)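 Fasted healthy adults got a single oral 400 mg dose, alone or 1 h after ketoconazole 400 mg orally, in crossover periods separated by 1 week. Blood taken predose and at 0.5, 1, 1.5, 2, 3, 4, 6, 8, 12, 16, 24 h; analytes measured by validated LC-MS/MS. Cmax and tmax read from the profiles; tmax ranks compared by ANOVA.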

[5] = Cmax in human plasma at 400 mg, po after 24 hrs; format: ADME, organism-based; set-up: dose 400 mg, route oral; summary of the method: as §3
[6] = Terminal elimination half-life in human at 400 mg, po after 24 hrs; format: ADME, organism-based; settings: in vivo; summary of the method: as §2
[7] = AUC (0 to t) in human at 400 mg, po after 24 hrs; format: ADME, organism-based; set-up: time < 24 hr, dose 400 mg, route oral; settings: plasma; summary of the method: as §1
[8] = AUC (0 to infinity) in human at 400 mg, po after 24 hrs; format: ADME, organism-based; set-up: dose 400 mg, route oral, time infinity; settings: plasma; summary of the method: as §1
[9] = Volume of distribution with respect to oral bioavailability in human at 400 mg, po after 24 hrs; format: ADME, organism-based; settings: in vivo, read-out: Vss/F; summary of the method: as §2
[10] = Apparent oral clearance in human at 400 mg, po after 24 hrs; format: ADME, organism-based; settings: in vivo; summary of the method: as §2
[11] = system: Homo sapiens; assay: Drug excretion in human at 400 mg, po after 24 hrs; format: ADME, organism-based; settings: in vivo
Summary of the method: (§4)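 24-h urine collected from the first void after the oral 400 mg dose, given alone or 1 h after ketoconazole 400 mg, in a crossover of healthy adults. Amount excreted (Ae) measured by LC-MS/MS after solid-phase extraction. Renal clearance = Ae/AUC0-24 from plasma sampled over 24 h.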

[12] = Cmax in human plasma at 400 mg, po administered with 400 mg ketoconazole after 7 days; format: ADME, organism-based; set-up: dose 400 mg, route oral; summary of the method: as §3
[13] = Tmax in human plasma at 400 mg, po administered with 400 mg ketoconazole after 7 days; format: ADME, organism-based; summary of the method: as §3
[14] = Volume of distribution with respect to oral bioavailability in human at 400 mg, po administered with 400 mg ketoconazole after 7 days; format: ADME, organism-based; settings: in vivo, read-out: Vss/F; summary of the method: as §2
[15] = Apparent oral clearance in human at 400 mg, po administered with 400 mg ketoconazole after 7 days; format: ADME, organism-based; settings: in vivo; summary of the method: as §2
[16] = system: Homo sapiens; assay: Drug excretion in human at 400 mg, po administered with 400 mg ketoconazole […]; format: ADME, organism-based; settings: in vivo; summary of the method: as §4
[17] = Renal clearance in human at 400 mg, po administered with 400 mg ketoconazole after 7 days; format: ADME, organism-based, Kidney; settings: in vivo; summary of the method: as §4
[18] = system: Homo sapiens; assay: Tmax in human plasma assessed as VP 44469 at 400 mg, po after 24 hrs; format: ADME, organism-based; settings: in vivo; summary of the method: as §3
[19] = system: Homo sapiens; assay: Cmax in human plasma assessed as VP 44469 at 400 mg, po after 24 hrs; format: ADME, organism-based; set-up: dose 400 mg, route oral; settings: in vivo; summary of the method: as §3
[20] = system: Homo sapiens; assay: Terminal elimination half-life in human assessed as VP 44469 at 400 mg, po after 24 hrs; format: ADME, organism-based; settings: in vivo; summary of the method: as §2
[21] = system: Homo sapiens; assay: AUC (0 to t) in human assessed as VP 44469 at 400 mg, po after 24 hrs; format: ADME, organism-based, Plasma; set-up: dose 400 mg, time < 24 hr, route oral; settings: in vivo; summary of the method: as §1
[22] = system: Homo sapiens; assay: AUC (0 to infinity) in human assessed as VP 44469 at 400 mg, po after 24 hrs; format: ADME, organism-based, Plasma; set-up: dose 400 mg, time infinity, route oral; settings: in vivo; summary of the method: as §1
[23] = system: Homo sapiens; assay: Volume of distribution with respect to oral bioavailability in human assessed as VP 44469 at 400 mg, po after 24 hrs; format: ADME, organism-based; settings: in vivo; summary of the method: as §2
[24] = system: Homo sapiens; assay: Apparent oral clearance in human assessed as VP 44469 at 400 mg, po after 24 hrs; format: ADME, organism-based; settings: in vivo; summary of the method: as §2
[25] = system: Homo sapiens; assay: Drug excretion in human assessed as VP 44469 at 400 mg, po after 24 hrs; format: ADME, organism-based; settings: in vivo; summary of the method: as §4
[26] = system: Homo sapiens; assay: Renal clearance in human assessed as VP 44469 at 400 mg, po after 24 hrs; format: ADME, organism-based, Kidney; settings: in vivo; summary of the method: as §4
[27] = system: Homo sapiens; assay: Tmax in human plasma assessed as VP 44469 at 400 mg, po administered with 400 mg ketoconazole after 7 days; format: ADME, organism-based; settings: in vivo, 168 h; summary of the method: as §3
[28] = system: Homo sapiens; assay: Cmax in human plasma assessed as VP 44469 at 400 mg, po administered with 400 mg ketoconazole after 7 days; format: ADME, organism-based; set-up: dose 400 mg, route oral; settings: in vivo, 168 h; summary of the method: as §3
[29] = system: Homo sapiens; assay: Terminal elimination half-life in human assessed as VP 44469 at 400 mg, po administered with 400 mg ketoconazole after 7 days; format: ADME, organism-based; settings: in vivo, 168 h; summary of the method: as §2
[30] = system: Homo sapiens; assay: AUC (0 to t) in human assessed as VP 44469 at 400 mg, po administered with 400 mg ketoconazole after 7 days; format: ADME, organism-based, Plasma; settings: in vivo, 168 h; summary of the method: as §1
[31] = system: Homo sapiens; assay: AUC (0 to infinity) in human assessed as VP 44469 at 400 mg, po administered with 400 mg ketoconazole after 7 days; format: ADME, organism-based, Plasma; set-up: dose 400 mg, route oral, time infinity; settings: in vivo, 168 h; summary of the method: as §1
[32] = system: Homo sapiens; assay: Volume of distribution with respect to oral bioavailability in human assessed as VP 44469 at 400 mg, po administered with 400 mg ketoconazole after 7 days; format: ADME, organism-based; settings: in vivo, 168 h; summary of the method: as §2
[33] = system: Homo sapiens; assay: Apparent oral clearance in human assessed as VP 44469 at 400 mg, po administered with 400 mg ketoconazole after 7 days; format: ADME, organism-based; settings: in vivo, 168 h; summary of the method: as §2
[34] = system: Homo sapiens; assay: Drug excretion in human assessed as VP 44469 at 400 mg, po administered with 400 mg ketoconazole […]; format: ADME, organism-based; settings: in vivo
[35] = system: Homo sapiens; assay: Renal clearance in human assessed as VP 44469 at 400 mg, po administered with 400 mg ketoconazole […]; format: ADME, organism-based, Kidney; settings: in vivo
[36] = system: Homo sapiens; assay: Toxicity in human assessed as dysgeusia at 400 mg, po after 24 hrs; format: organism-based; settings: in vivo
Summary of the method: (§5)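 Healthy volunteers (20 enrolled) given single oral 400 mg doses, with or without oral ketoconazole 400 mg 1 h before, in crossover with a 1-week washout. The investigator recorded all adverse events, grading severity and drug relatedness. Clinical labs ran the day before and after dosing, ECGs predose and at 2 and 4 h, and liver tests at the day-15 follow-up.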

[37] = system: Homo sapiens; assay: Toxicity in human assessed as adverse event at 400 mg, po after 24 hrs; format: organism-based; settings: in vivo; summary of the method: as §5
[38] = system: Homo sapiens; assay: Toxicity in human assessed as dysgeusia at 400 mg, po administered with 400 mg ketoconazole after 7 days; format: organism-based; settings: in vivo, 168 h; summary of the method: as §5
[39] = system: Homo sapiens; assay: Toxicity in human assessed as headache at 400 mg, po administered with 400 mg ketoconazole after 7 days; format: organism-based; settings: in vivo, 168 h; summary of the method: as §5
[40] = system: Homo sapiens; assay: Toxicity in human assessed as adverse event at 400 mg, po administered with 400 mg ketoconazole after 7 days; format: organism-based; settings: in vivo, 168 h; summary of the method: as §5

Question: Which AUC(0-t) at 168 h [1] does the source give for CC(C)Nc1nc2cc(Cl)c(Cl)cc2n1[C@H]1O[C@@H](CO)[C@H](O)[C@@H]1O [MARIBAVIR] here?
Answer: Its AUC(0-t) at 168 h is 173 µg·h/mL.

Question: And the AUC(0-inf) [2]?
Answer: Its AUC(0-inf) is 194 µg·h/mL.

Question: And the half-life [3]?
Answer: Its half-life is 6.88 h.

Question: What about the Tmax [4] of the same compound?
Answer: The Tmax was 1.7 h.

Question: What about the Cmax [5] of the same compound?
Answer: Its Cmax is 19800 ng/mL.

Question: What about the half-life [6] of the same compound?
Answer: The half-life was 5.73 h.

Question: What about the AUC(0-t) at 24 h [7] of the same compound?
Answer: The AUC(0-t) at 24 h was 119 µg·h/mL.

Question: And the AUC(0-inf) [8]?
Answer: The AUC(0-inf) was 126 µg·h/mL.

Question: And the Vd/F [9]?
Answer: Its Vd/F is 27.5 L.

Question: What about the CL/F [10] of the same compound?
Answer: The CL/F was 59.3 mL/min.

Question: And the Activity [11]?
Answer: Its Activity is 4.12 mg.

Question: What about the Cmax [12] of the same compound?
Answer: The Cmax was 21800 ng/mL.

Question: What about the Tmax [13] of the same compound?
Answer: Its Tmax is 1.9 h.

Question: What about the Vd/F [14] of the same compound?
Answer: Its Vd/F is 21.6 L.

Question: And the CL/F [15]?
Answer: The CL/F was 38.7 mL/min.

Question: What about the Activity [16] of the same compound?
Answer: The Activity was 9.86 mg.

Question: And the CL renal at 168 h [17]?
Answer: Its CL renal at 168 h is 0.953 mL/min.

Question: And the Tmax [18]?
Answer: The Tmax was 2.5 h.

Question: What about the Cmax [19] of the same compound?
Answer: Its Cmax is 1600 ng/mL.

Question: What about the t1/2 [20] of the same compound?
Answer: The t1/2 was 6.83 h.

Question: And the AUC [21]?
Answer: Its AUC is 15.6 µg·h/mL.

Question: What about the AUC [22] of the same compound?
Answer: The AUC was 17.4 µg·h/mL.

Question: What about the Vss/F [23] of the same compound?
Answer: The Vss/F was 235 L.

Question: And the CL/F [24]?
Answer: The CL/F was 23.8 L/h.

Question: And the Activity [25]?
Answer: Its Activity is 110 mg.

Question: And the CL_renal [26]?
Answer: The CL_renal was 7637 mL/h.

Question: And the Tmax [27]?
Answer: Its Tmax is 5.5 h.

Question: And the Cmax [28]?
Answer: Its Cmax is 1000 ng/mL.

Question: And the t1/2 [29]?
Answer: The t1/2 was 11.8 h.

Question: And the AUC [30]?
Answer: Its AUC is 14.7 µg·h/mL.

Question: What about the AUC [31] of the same compound?
Answer: Its AUC is 20.5 µg·h/mL.

Question: And the Vz/F [32]?
Answer: The Vz/F was 342 L.

Question: What about the CL/F [33] of the same compound?
Answer: The CL/F was 21.1 L/h.

Question: And the Activity [34]?
Answer: Its Activity is 95 mg.

Question: What about the CL_renal [35] of the same compound?
Answer: The CL_renal was 6876 mL/h.

Question: And the Activity [36]?
Answer: Its Activity is 47%.

Question: What about the Activity [37] of the same compound?
Answer: The Activity was 47%.

Question: What about the Activity [38] of the same compound?
Answer: Its Activity is 35%.

Question: And the Activity [39]?
Answer: The Activity was 10%.

Question: What about the Activity [40] of the same compound?
Answer: The Activity was 45%.

Source: ChEMBL document CHEMBL1255341, “Effect of ketoconazole on the pharmacokinetics of maribavir in healthy adults” (Antimicrob Agents Chemother, 2008)
